Reference: ChEMBL document CHEMBL1154448, “Thiazolyl/oxazolyl formazanyl indoles as potent anti-inflammatory agents” (Eur J Med Chem, 2008)

What was measured:
[1] = test system: Rattus norvegicus; test: Antiinflammatory activity in Albino rat assessed as inhibition of carrageenan-induced paw edema at 50 mg/kg, po administered 1 hr before carrageenan challenge by micro-pipette method relative to control; format: functional; parameters: scale not given: the % may be the effect or the level left
Summary of the method: (§1)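 Rats of either sex, 75-125 g, in groups of 6 (one control group). Compounds were suspended in gum acacia and given orally 1 h before carrageenin. Foot volume was measured by micro-pipette before and at 1 and 3 h after carrageenin. % activity was calculated from the mean oedema volumes of treated (Vt) and control (Vc) groups.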

[2] = test system: Mus musculus; test: Analgesic activity in mouse assessed as protection against phenylquinone-induced writhes at 50 mg/kg, po administered 1 hr before phenylquinone challenge relative to control; format: functional
Summary of the method: (§2)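 Mice in groups of 5 were dosed orally and, 1 h later, injected i.p. with 0.25 mL of 0.02% phenylquinone in 5% ethanol. Writhes per mouse were counted for 5 min, between 5 and 10 min after the irritant. % protection = (1 − mean writhes in test group / mean writhes in control group) × 100.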

[3] = Acute toxicity in ip dosed albino mouse assessed as mortality after 24 hrs; format: organism-based; conditions: in vivo, read-out: ALD50
Summary of the method: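 Albino mice of either sex (20-28 g), separate groups given graded intraperitoneal doses; percent mortality recorded 24 h after dosing; approximate 50% lethal dose (ALD50) calculated by the method of Smith.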

[4] = test system: Rattus norvegicus; test: Antiinflammatory activity in Albino rat assessed as inhibition of carrageenan-induced paw edema at 25 mg/kg, po administered 1 hr before carrageenan challenge by micro-pipette method relative to control; format: functional; parameters: scale not given: the % may be the effect or the level left; summary of the method: as §1
[5] = test system: Mus musculus; test: Analgesic activity in mouse assessed as protection against phenylquinone-induced writhes at 25 mg/kg, po administered 1 hr before phenylquinone challenge relative to control; format: functional; summary of the method: as §2
[6] = test system: Rattus norvegicus; test: Antiinflammatory activity in Albino rat assessed as inhibition of carrageenan-induced paw edema at 100 mg/kg, po administered 1 hr before carrageenan challenge by micro-pipette method relative to control; format: functional; parameters: scale not given: the % may be the effect or the level left; summary of the method: as §1
[7] = test system: Mus musculus; test: Analgesic activity in mouse assessed as protection against phenylquinone-induced writhes at 100 mg/kg, po administered 1 hr before phenylquinone challenge relative to control; format: functional; summary of the method: as §2
[8] = Toxicity in ip dosed Albino rat assessed as ulcerogenic activity after 8 hrs; format: organism-based; conditions: in vivo, read-out: UD50
Summary of the method: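 Adult albino rats of either sex, in groups of 10, non-pregnant, fasted 24 h with water allowed. Drugs were given i.p. and animals killed 8 h later. Stomach, duodenum and jejunum were examined with a hand lens for epithelial shedding, red spots or bleeding, and erosion or ulceration. Any one sign was scored as ulcerogenic. Result reported as UD50.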

COc1ccc(/N=N/C(=N\c2nc(-c3c(-c4ccc(Cl)cc4)[nH]c4ccccc34)cs2)c2c[nH]c3ccccc23)cc1
Activity [1]: 19.2%
Activity [2]: 18.8%
LD50 at 24 h [3]: > 800 mg/kg

COc1ccc(/N=N/C(=N\c2nc(-c3c(-c4ccc(Cl)cc4)[nH]c4ccccc34)cs2)c2c(C)[nH]c3ccccc23)cc1
Activity [1]: 15.4%
Activity [2]: 13.7%
LD50 at 24 h [3]: > 800 mg/kg

Clc1ccc(/N=N/C(=N\c2nc(-c3c(-c4ccc(Cl)cc4)[nH]c4ccccc34)cs2)c2c(-c3ccccc3)[nH]c3ccccc23)cc1
Activity [1]: 23.1%
Activity [2]: 21.9%
LD50 at 24 h [3]: > 800 mg/kg

Cc1[nH]c2ccccc2c1/C=N/c1nc(-c2c(-c3ccc(Cl)cc3)[nH]c3ccccc23)co1
Activity [1]: 21.3%
Activity [2]: 19.9%
LD50 at 24 h [3]: > 800 mg/kg

Cc1[nH]c2ccccc2c1/C=N/c1nc(-c2c(-c3ccc(Cl)cc3)[nH]c3ccccc23)cs1
Activity [4]: 36.4%
Activity [5]: 35.1%
Activity [1]: 53.3%
Activity [6]: 68.2%
Activity [2]: 51.4%
Activity [7]: 64.6%
TD50 at 8 h [8]: 200 mg/kg
LD50 at 24 h [3]: > 1000 mg/kg

CCc1[nH]c2ccccc2c1/C=N/c1nc(-c2c(-c3ccc(Cl)cc3)[nH]c3ccccc23)co1
Activity [1]: 17.3%
Activity [2]: 16.2%
LD50 at 24 h [3]: > 800 mg/kg

CCc1[nH]c2ccccc2c1/C=N/c1nc(-c2c(-c3ccc(Cl)cc3)[nH]c3ccccc23)cs1
Activity [1]: 25.8%
Activity [2]: 23.2%
LD50 at 24 h [3]: > 800 mg/kg

COc1ccc(/N=N/C(=N\c2nc(-c3c(-c4ccc(Cl)cc4)[nH]c4ccccc34)co2)c2c[nH]c3ccccc23)cc1
Activity [1]: 20.6%
Activity [2]: 19.2%
LD50 at 24 h [3]: > 800 mg/kg

Clc1ccc(/N=N/C(=N\c2nc(-c3c(-c4ccc(Cl)cc4)[nH]c4ccccc34)cs2)c2c[nH]c3ccccc23)cc1
Activity [1]: 9.6%
Activity [2]: 8.5%
LD50 at 24 h [3]: > 800 mg/kg

COc1ccc(/N=N/C(=N\c2nc(-c3c(-c4ccc(Cl)cc4)[nH]c4ccccc34)cs2)c2c(-c3ccccc3)[nH]c3ccccc23)cc1
Activity [1]: 11.5%
Activity [2]: 10.5%
LD50 at 24 h [3]: > 800 mg/kg

CCc1[nH]c2ccccc2c1C(=N/c1nc(-c2c(-c3ccc(Cl)cc3)[nH]c3ccccc23)co1)/N=N/c1ccc(Cl)cc1
Activity [1]: 23.5%
Activity [2]: 21.5%
LD50 at 24 h [3]: > 800 mg/kg

CCc1[nH]c2ccccc2c1C(=N/c1nc(-c2c(-c3ccc(Cl)cc3)[nH]c3ccccc23)co1)/N=N/c1ccc(OC)cc1
Activity [1]: 25.2%
Activity [2]: 23.9%
LD50 at 24 h [3]: > 800 mg/kg

Cc1[nH]c2ccccc2c1C(=N/c1nc(-c2c(-c3ccc(Cl)cc3)[nH]c3ccccc23)cs1)/N=N/c1ccc(Cl)cc1
Activity [1]: 21.2%
Activity [2]: 19.8%
LD50 at 24 h [3]: > 800 mg/kg

CCc1[nH]c2ccccc2c1C(=N/c1nc(-c2c(-c3ccc(Cl)cc3)[nH]c3ccccc23)cs1)/N=N/c1ccc(Cl)cc1
Activity [1]: 17.3%
Activity [2]: 16.2%
LD50 at 24 h [3]: > 800 mg/kg

Clc1ccc(/N=N/C(=N\c2nc(-c3c(-c4ccc(Cl)cc4)[nH]c4ccccc34)co2)c2c[nH]c3ccccc23)cc1
Activity [1]: 16.2%
Activity [2]: 14.7%
LD50 at 24 h [3]: > 800 mg/kg

COc1ccc(/N=N/C(=N\c2nc(-c3c(-c4ccc(Cl)cc4)[nH]c4ccccc34)co2)c2c(C)[nH]c3ccccc23)cc1
Activity [1]: 19.1%
Activity [2]: 17.8%
LD50 at 24 h [3]: > 800 mg/kg

Clc1ccc(/N=N/C(=N\c2nc(-c3c(-c4ccc(Cl)cc4)[nH]c4ccccc34)co2)c2c(-c3ccccc3)[nH]c3ccccc23)cc1
Activity [1]: 27.9%
Activity [2]: 26.3%
LD50 at 24 h [3]: > 800 mg/kg

Cc1[nH]c2ccccc2c1C(=N/c1nc(-c2c(-c3ccc(Cl)cc3)[nH]c3ccccc23)co1)/N=N/c1ccc(Cl)cc1
Activity [1]: 22.1%
Activity [2]: 21.2%
LD50 at 24 h [3]: > 800 mg/kg

COc1ccc(/N=N/C(=N\c2nc(-c3c(-c4ccc(Cl)cc4)[nH]c4ccccc34)co2)c2c(-c3ccccc3)[nH]c3ccccc23)cc1
Activity [1]: 17.6%
Activity [2]: 15.2%
LD50 at 24 h [3]: > 800 mg/kg

Clc1ccc(-c2[nH]c3ccccc3c2-c2csc(/N=C/c3c(-c4ccccc4)[nH]c4ccccc34)n2)cc1
Activity [1]: 19.7%
LD50 at 24 h [3]: 800 mg/kg

Clc1ccc(-c2[nH]c3ccccc3c2-c2csc(/N=C/c3c[nH]c4ccccc34)n2)cc1
Activity [1]: 31.8%
Activity [2]: 30.6%
LD50 at 24 h [3]: > 800 mg/kg

Clc1ccc(-c2[nH]c3ccccc3c2-c2coc(/N=C/c3c[nH]c4ccccc34)n2)cc1
Activity [1]: 22.7%
Activity [2]: 20.9%
LD50 at 24 h [3]: > 800 mg/kg

Clc1ccc(-c2[nH]c3ccccc3c2-c2coc(/N=C/c3c(-c4ccccc4)[nH]c4ccccc34)n2)cc1
Activity [1]: 25.3%
Activity [2]: 23.7%
LD50 at 24 h [3]: > 800 mg/kg

CCc1[nH]c2ccccc2c1C(=N/c1nc(-c2c(-c3ccc(Cl)cc3)[nH]c3ccccc23)cs1)/N=N/c1ccc(OC)cc1
Activity [1]: 13.5%
Activity [2]: 12.3%
LD50 at 24 h [3]: > 800 mg/kg

CCCCC1C(=O)N(c2ccccc2)N(c2ccccc2)C1=O [PHENYLBUTAZONE]
Activity [4]: 15.2%
Activity [5]: 13.7%
Activity [1]: 38.8%
Activity [6]: 65.4%
Activity [2]: 37.2%
Activity [7]: 62.3%
TD50 at 8 h [8]: 66.7 mg/kg
